In ChEMBL document CHEMBL4261600 (Eur J Med Chem, 2018):

Assays:
[1] = system: Tyrosine-protein kinase ABL1 (Homo sapiens), P00519 [F317L]; experiment: Binding affinity to human phosphorylated ABL1 F317L mutant (S229 to K512 residues) expressed in mammalian expression system assessed as remaining unbound target protein level at 1000 nM by Kinomescan method relative to control
Outline: (§1)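 Single-point competition binding screen across a panel of 468 kinases and mutants, with the inhibitor at 1 μM. Binding is read out as percent of a DMSO control, and targets below 1 percent control were classed as strong binders.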

[2] = system: Tyrosine-protein kinase ABL1 (Homo sapiens), P00519 [T315I]; experiment: Binding affinity to human phosphorylated ABL1 T315I mutant (S229 to K512 residues) expressed in mammalian expression system assessed as remaining unbound target protein level at 1000 nM by Kinomescan method relative to control; outline: as §1
[3] = molecular target: Tyrosine-protein kinase Blk (Homo sapiens) (UniProt P51451); experiment: Binding affinity to wild-type human partial length BLK (G211 to L503 residues) expressed in bacterial expression system assessed as remaining unbound target protein level at 1000 nM by Kinomescan method relative to control
Tyrosine-protein kinase Blk (Homo sapiens), sequence (P51451 2-505 limits assumed): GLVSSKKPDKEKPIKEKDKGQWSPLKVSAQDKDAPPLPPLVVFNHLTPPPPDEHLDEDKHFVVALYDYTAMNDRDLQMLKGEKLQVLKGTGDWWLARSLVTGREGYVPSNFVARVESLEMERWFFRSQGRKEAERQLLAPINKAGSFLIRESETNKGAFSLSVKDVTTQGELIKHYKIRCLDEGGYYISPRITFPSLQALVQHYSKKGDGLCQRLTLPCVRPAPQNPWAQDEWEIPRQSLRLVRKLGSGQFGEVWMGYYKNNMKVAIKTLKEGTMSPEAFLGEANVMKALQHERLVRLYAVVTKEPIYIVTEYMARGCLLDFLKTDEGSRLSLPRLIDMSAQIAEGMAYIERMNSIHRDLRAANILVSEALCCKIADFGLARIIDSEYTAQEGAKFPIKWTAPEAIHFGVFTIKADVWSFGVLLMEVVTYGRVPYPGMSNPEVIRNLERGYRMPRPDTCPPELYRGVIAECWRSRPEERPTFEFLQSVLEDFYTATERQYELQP
Outline: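 Profiled in a KINOMEscan binding panel with the inhibitor at a single concentration of 1 μM. Binding to each kinase was read out as percent of control, relative to a DMSO control. Strong binders were defined as those with a percent control value below 1.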

[4] = molecular target: Calcium/calmodulin-dependent protein kinase type 1 (Homo sapiens) (UniProt Q14012); experiment: Binding affinity to wild-type human full length CAMK1 (M1 to L370 residues) expressed in bacterial expression system assessed as remaining unbound target protein level at 1000 nM by Kinomescan method relative to control; outline: as §1
Calcium/calmodulin-dependent protein kinase type 1 (Homo sapiens), sequence (Q14012 whole entry, looked up, the tested form may be a part): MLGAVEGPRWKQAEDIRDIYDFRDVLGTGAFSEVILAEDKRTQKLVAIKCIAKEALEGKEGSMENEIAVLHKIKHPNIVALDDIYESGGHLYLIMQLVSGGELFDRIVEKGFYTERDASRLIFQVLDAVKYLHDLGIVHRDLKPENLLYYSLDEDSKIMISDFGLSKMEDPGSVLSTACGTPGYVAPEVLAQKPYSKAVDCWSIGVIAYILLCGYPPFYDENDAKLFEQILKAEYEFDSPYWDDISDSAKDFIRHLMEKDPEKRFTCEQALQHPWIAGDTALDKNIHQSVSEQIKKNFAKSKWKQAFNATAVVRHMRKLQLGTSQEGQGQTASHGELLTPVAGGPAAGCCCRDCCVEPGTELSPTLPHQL

[5] = molecular target: CDK4/Cyclin D3 (Homo sapiens) (UniProt P11802+P30281); experiment: Binding affinity to wild-type human full length CDK4/cyclinD3 (M1 to E303 residues) expressed in mammalian expression system assessed as remaining unbound target protein level at 1000 nM by Kinomescan method relative to control
Outline: (§2)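 KINOMEscan competitive binding profile at 1 μM inhibitor. Remaining target binding reported as percent of DMSO control.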

[6] = molecular target: Cyclin-dependent kinase 5 (Homo sapiens) (UniProt Q00535); experiment: Binding affinity to wild-type human full length CDK5 (M1 to P292 residues) expressed in bacterial expression system assessed as remaining unbound target protein level at 1000 nM by Kinomescan method relative to control; outline: as §2
[7] = molecular target: Serine/threonine-protein kinase Chk2 (Homo sapiens) (UniProt O96017); experiment: Binding affinity to wild-type human partial length CHEK2 (S253 to E574 residues) expressed in bacterial expression system assessed as remaining unbound target protein level at 1000 nM by Kinomescan method relative to control
Serine/threonine-protein kinase Chk2 (Homo sapiens), sequence (O96017 whole entry, the tested form may be a part): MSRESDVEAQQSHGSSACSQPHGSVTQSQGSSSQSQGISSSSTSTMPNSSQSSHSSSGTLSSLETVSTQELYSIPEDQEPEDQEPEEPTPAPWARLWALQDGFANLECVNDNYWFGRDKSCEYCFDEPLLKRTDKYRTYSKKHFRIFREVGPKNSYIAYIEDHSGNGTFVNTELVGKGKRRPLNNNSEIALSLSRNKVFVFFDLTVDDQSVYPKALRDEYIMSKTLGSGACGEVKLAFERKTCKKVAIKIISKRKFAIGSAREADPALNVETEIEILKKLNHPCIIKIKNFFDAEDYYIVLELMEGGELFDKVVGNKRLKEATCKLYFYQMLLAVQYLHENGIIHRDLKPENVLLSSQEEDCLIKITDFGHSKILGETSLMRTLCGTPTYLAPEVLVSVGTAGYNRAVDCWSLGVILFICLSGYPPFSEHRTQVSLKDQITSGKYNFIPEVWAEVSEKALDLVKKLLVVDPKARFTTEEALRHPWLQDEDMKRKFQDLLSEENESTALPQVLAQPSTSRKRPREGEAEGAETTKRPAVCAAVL

[8] = molecular target: Citron Rho-interacting kinase (Homo sapiens) (UniProt O14578); experiment: Binding affinity to wild-type human partial length CIT (M68 to E432 residues) expressed in bacterial expression system assessed as remaining unbound target protein level at 1000 nM by Kinomescan method relative to control
Outline: (§3)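 KINOMEscan competition binding profile across a panel of 468 kinases and mutants, with the inhibitor tested at a single concentration of 1 μM. Binding is reported as percent of control, meaning signal relative to a DMSO control.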

[9] = molecular target: Receptor tyrosine-protein kinase erbB-4 (Homo sapiens) (UniProt Q15303); experiment: Binding affinity to wild-type human partial length ERBB4 (L690 to K994 residues) expressed in bacterial expression system assessed as remaining unbound target protein level at 1000 nM by Kinomescan method relative to control
Receptor tyrosine-protein kinase erbB-4 (Homo sapiens), sequence (Q15303 whole entry, the tested form may be a part): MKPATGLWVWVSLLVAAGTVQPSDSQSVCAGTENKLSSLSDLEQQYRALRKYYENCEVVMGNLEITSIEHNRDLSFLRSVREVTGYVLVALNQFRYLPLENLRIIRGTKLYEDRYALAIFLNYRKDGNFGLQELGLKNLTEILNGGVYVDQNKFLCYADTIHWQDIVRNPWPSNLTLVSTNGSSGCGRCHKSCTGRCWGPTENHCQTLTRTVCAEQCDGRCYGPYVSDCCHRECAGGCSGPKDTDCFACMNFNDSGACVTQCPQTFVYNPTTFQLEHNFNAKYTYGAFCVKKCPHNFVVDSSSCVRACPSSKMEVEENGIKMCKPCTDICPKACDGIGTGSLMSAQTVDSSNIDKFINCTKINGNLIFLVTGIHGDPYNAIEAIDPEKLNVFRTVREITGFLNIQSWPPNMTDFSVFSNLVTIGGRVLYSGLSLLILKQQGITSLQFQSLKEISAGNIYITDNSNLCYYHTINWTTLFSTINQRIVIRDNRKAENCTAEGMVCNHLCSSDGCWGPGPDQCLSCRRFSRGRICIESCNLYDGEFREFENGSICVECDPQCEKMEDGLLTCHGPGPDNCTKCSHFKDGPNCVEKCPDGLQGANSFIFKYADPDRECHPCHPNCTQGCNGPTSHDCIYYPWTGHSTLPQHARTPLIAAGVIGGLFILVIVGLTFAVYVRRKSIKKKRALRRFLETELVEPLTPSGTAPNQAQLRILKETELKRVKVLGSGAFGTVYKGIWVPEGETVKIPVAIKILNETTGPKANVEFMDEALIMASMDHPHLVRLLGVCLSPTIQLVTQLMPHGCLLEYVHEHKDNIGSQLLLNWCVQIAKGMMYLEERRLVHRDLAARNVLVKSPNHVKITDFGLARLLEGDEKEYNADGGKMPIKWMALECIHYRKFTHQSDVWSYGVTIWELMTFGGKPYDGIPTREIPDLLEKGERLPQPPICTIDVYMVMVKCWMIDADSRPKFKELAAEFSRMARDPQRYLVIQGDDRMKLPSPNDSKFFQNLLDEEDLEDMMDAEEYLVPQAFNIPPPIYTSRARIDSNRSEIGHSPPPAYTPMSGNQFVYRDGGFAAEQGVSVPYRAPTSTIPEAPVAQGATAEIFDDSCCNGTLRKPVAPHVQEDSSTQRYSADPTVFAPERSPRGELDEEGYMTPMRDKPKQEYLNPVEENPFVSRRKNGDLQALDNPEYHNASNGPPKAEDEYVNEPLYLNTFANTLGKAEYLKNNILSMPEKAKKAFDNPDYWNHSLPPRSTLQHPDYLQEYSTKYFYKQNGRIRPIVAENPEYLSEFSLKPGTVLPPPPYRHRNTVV

[10] = system: Receptor-type tyrosine-protein kinase FLT3 (Homo sapiens), P36888 [D835Y]; experiment: Binding affinity to human partial length FLT3 D835Y mutant (Q580 to Y969 residues) expressed in bacterial expression system assessed as remaining unbound target protein level at 1000 nM by Kinomescan method relative to control
Outline: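 KINOMEscan competition-binding profiling across the panel of 468 kinases and mutants, with inhibitor tested at 1 μM. Binding is expressed as percent of control, with DMSO as the reference control.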

[11] = molecular target: Tyrosine-protein kinase Fyn (Homo sapiens) (UniProt P06241); experiment: Binding affinity to wild-type human partial length FYN (T243 to L534 residues) expressed in bacterial expression system assessed as remaining unbound target protein level at 1000 nM by Kinomescan method relative to control
[12] = molecular target: Homeodomain-interacting protein kinase 4 (Homo sapiens) (UniProt Q8NE63); experiment: Binding affinity to wild-type human partial length HIPK4 (M1 to V384 residues) expressed in bacterial expression system assessed as remaining unbound target protein level at 1000 nM by Kinomescan method relative to control
Homeodomain-interacting protein kinase 4 (Homo sapiens), sequence (Q8NE63 whole entry, the tested form may be a part): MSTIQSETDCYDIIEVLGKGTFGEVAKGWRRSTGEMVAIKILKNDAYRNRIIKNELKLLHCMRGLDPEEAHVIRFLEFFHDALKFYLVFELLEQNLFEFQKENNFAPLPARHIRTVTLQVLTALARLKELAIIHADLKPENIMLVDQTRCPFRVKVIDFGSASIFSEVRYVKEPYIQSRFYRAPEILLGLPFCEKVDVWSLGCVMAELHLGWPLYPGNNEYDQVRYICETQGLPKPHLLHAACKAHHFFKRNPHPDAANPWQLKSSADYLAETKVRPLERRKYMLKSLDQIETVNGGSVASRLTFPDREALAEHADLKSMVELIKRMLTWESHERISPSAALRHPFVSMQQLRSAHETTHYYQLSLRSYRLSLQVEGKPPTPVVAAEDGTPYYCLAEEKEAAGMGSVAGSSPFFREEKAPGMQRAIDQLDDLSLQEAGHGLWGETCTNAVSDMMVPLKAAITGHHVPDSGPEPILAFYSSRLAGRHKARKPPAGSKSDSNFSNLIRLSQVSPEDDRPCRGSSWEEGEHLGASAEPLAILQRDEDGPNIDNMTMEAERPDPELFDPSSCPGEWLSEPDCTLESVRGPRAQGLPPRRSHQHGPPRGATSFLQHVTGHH
Outline: (§4)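 KINOMEscan binding panel of 468 kinases/mutants. Inhibitor was tested at a single concentration of 1 μM. Binding is reported as percent of control, defined relative to a DMSO control.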

[13] = molecular target: Mitogen-activated protein kinase kinase kinase 3 (Homo sapiens) (UniProt Q99759); experiment: Binding affinity to wild-type human partial length MAP3K3 (E320 to Y626 residues) expressed in mammalian expression system assessed as remaining unbound target protein level at 1000 nM by Kinomescan method relative to control
[14] = molecular target: MAP kinase-activated protein kinase 5 (Homo sapiens) (UniProt Q8IW41); experiment: Binding affinity to wild-type human partial length MAPKAPK5 (M1 to D322 residues) expressed in mammalian expression system assessed as remaining unbound target protein level at 1000 nM by Kinomescan method relative to control; outline: as §4
[15] = molecular target: Mitogen-activated protein kinase kinase kinase 9 (Homo sapiens) (UniProt P80192); experiment: Binding affinity to wild-type human partial length MLK1 (V88 to W426 residues) expressed in bacterial expression system assessed as remaining unbound target protein level at 1000 nM by Kinomescan method relative to control; outline: as §4
[16] = molecular target: Serine/threonine-protein kinase pim-2 (Homo sapiens) (UniProt Q9P1W9); experiment: Binding affinity to wild-type human partial length PIM2 (M1 to E291 residues) expressed in bacterial expression system assessed as remaining unbound target protein level at 1000 nM by Kinomescan method relative to control
Serine/threonine-protein kinase pim-2 (Homo sapiens), sequence (Q9P1W9 whole entry, looked up, the tested form may be a part): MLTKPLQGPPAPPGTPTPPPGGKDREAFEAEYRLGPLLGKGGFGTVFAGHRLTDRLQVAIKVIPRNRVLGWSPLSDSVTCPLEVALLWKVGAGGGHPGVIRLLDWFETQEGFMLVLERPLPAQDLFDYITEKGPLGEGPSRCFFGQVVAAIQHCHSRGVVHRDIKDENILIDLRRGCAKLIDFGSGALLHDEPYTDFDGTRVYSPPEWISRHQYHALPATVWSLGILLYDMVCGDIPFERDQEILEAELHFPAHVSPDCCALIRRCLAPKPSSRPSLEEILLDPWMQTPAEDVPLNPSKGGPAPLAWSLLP

[17] = molecular target: RAF proto-oncogene serine/threonine-protein kinase (Homo sapiens) (UniProt P04049); experiment: Binding affinity to wild-type human partial length RAF1 (I330 to T640 residues) expressed in bacterial expression system assessed as remaining unbound target protein level at 1000 nM by Kinomescan method relative to control
RAF proto-oncogene serine/threonine-protein kinase (Homo sapiens), sequence (P04049 whole entry, the tested form may be a part): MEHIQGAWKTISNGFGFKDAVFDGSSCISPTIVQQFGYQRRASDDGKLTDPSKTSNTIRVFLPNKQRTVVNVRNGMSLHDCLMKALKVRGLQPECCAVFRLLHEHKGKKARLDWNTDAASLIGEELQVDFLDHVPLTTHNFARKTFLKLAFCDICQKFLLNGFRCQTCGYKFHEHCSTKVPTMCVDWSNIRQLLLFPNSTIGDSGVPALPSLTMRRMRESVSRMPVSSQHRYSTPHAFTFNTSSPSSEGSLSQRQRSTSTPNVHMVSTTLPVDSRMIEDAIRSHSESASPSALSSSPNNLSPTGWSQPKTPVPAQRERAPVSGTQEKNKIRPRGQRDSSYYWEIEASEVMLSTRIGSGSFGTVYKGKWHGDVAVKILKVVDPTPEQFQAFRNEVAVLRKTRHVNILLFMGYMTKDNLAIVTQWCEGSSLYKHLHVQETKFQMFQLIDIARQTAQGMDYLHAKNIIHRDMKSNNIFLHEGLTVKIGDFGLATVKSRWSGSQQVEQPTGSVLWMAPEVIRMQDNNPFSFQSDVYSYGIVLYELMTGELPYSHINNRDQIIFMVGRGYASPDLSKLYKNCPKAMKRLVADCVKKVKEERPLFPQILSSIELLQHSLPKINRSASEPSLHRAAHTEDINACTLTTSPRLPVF

[18] = molecular target: Ribosomal protein S6 kinase beta-1 (Homo sapiens) (UniProt P23443); experiment: Binding affinity to wild-type human partial length S6K1 (M1 to S421 residues) expressed in mammalian expression system assessed as remaining unbound target protein level at 1000 nM by Kinomescan method relative to control
Ribosomal protein S6 kinase beta-1 (Homo sapiens), sequence (P23443 whole entry, looked up, the tested form may be a part): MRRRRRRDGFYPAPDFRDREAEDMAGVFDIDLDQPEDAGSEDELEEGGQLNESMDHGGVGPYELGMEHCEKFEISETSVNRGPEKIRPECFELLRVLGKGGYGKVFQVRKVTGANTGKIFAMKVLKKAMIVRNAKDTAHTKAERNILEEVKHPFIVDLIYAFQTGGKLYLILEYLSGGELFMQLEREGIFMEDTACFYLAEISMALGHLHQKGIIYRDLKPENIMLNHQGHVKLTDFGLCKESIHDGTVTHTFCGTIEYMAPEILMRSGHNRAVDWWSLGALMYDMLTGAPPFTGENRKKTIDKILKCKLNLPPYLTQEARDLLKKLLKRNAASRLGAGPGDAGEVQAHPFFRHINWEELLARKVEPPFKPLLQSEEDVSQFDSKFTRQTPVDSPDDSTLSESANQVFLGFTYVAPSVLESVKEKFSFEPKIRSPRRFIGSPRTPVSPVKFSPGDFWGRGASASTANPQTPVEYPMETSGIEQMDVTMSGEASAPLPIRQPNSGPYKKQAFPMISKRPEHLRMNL

[19] = molecular target: Tyrosine-protein kinase SYK (Homo sapiens) (UniProt P43405); experiment: Binding affinity to wild-type human partial length SYK (D354 to N635 residues) expressed in bacterial expression system assessed as remaining unbound target protein level at 1000 nM by Kinomescan method relative to control
[20] = molecular target: Serine/threonine-protein kinase TNNI3K (Homo sapiens) (UniProt Q59H18); experiment: Binding affinity to wild-type human full length TNNI3K (M1 to S835 residues) expressed in bacterial expression system assessed as remaining unbound target protein level at 1000 nM by Kinomescan method relative to control; outline: as §3

SMILES: COCCN[C@H]1CC[C@H](Nc2cc(-c3csc(NCC4(C#N)CCOCC4)n3)c(Cl)cn2)CC1
- Activity [1]: 100%
- Activity [2]: 95%
- Activity [3]: 97%
- Activity [4]: 89%
- Activity [5]: 72%
- Activity [6]: 94%
- Activity [7]: 90%
- Activity [8]: 23%
- Activity [9]: 85%
- Activity [10]: 100%
- Activity [11]: 83%
- Activity [12]: 9.9%
- Activity [13]: 100%
- Activity [14]: 93%
- Activity [15]: 86%
- Activity [16]: 53%
- Activity [17]: 100%
- Activity [18]: 95%
- Activity [19]: 93%
- Activity [20]: 95%
